Experimental findings from ChEMBL document CHEMBL2203235, “Optimization of a natural product-based class of γ-secretase modulators” (J Med Chem, 2012) are described below.

Series [1] in a line: Plasma concentration in CD1 mouse at 1 mg/kg, iv at 6 hrs.
Series [2] can be described thus: Modulation of gamma secretase in CHO-2B7 cells assessed as reduction in amyloid beta 40 level after 5 hrs by MSD ELISA. The format is cell-based. To be noted: Cricetulus griseus, CHO-2B7, 5 h.
Series [3] in a line: Modulation of gamma secretase in CHO-2B7 cells assessed as reduction in amyloid beta 42 level after 5 hrs by MSD ELISA. The format is cell-based. To be noted: Cricetulus griseus, CHO-2B7, 5 h. A general note: ELISA stands for enzyme-linked immunosorbent assay.
Series [4] is described as follows: Ratio of drug uptake in brain to plasma in CD1 mouse at 1 mg/kg, iv at 6 hrs. To be noted: brain and plasma.
Series [5] has as its system Liver microsomes. Put plainly: Metabolic stability in human liver microsomes at 1 uM after 60 mins by LC/MS/MS analysis. To be noted: 1 h. In general terms: Microsomes from liver hold many membrane-bound enzymes, among them those of drug oxidation.
A short description of series [6]: Ratio of drug uptake in brain to plasma in P-gp knockout mouse at 10 mg/kg, ip at 6 hrs. To be noted: brain and plasma, read-out: BPR. The format is ADME, organism-based. Also noted: dose 10 mg/kg, route intraperitoneal. Put shortly: (§1)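 Dosing was 10 mg/kg IP in MDR1 (P-gp) knockout mice and, identically, in wild-type FVB mice. Brain and plasma levels were taken 6 h after dosing to give a brain-to-plasma ratio.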

Series [7] is described as follows: Drug uptake in CD1 mouse brain at 1 mg/kg, iv at 6 hrs.
Series [8] is described as follows: Ratio of drug uptake in brain to plasma in FVB mouse at 10 mg/kg, ip at 6 hrs. The format is ADME, organism-based. Further details: dose 10 mg/kg, route intraperitoneal. To be noted: brain and plasma, read-out: BPR. The gist of the method: as §1
Series [9] deals with CHO-2B7. Put plainly: Modulation of gamma secretase in CHO-2B7 cells assessed as reduction in amyloid beta 40 level at 20 mM after 5 hrs by MSD ELISA. The format is cell-based. Also noted: scale not given: the % may be the effect or the level left. To be noted: Cricetulus griseus.
A short description of series [10]: Modulation of gamma-secretase assessed as increase in amyloid beta 38 level by cell based assay.
Series [11] can be described thus: Modulation of gamma-secretase assessed as reduction in amyloid beta 42 level by cell based assay.
A short description of series [12]: Modulation of gamma-secretase assessed as reduction in amyloid beta 40 level by cell based assay.

One may read the IC50 as the concentration that gives 50% inhibition.

Structures are written as SMILES.

Turning to `CC(C)[C@@H](OC(=O)N1CCC1)[C@H]1C[C@@H](C)[C@H]2[C@H](O1)[C@H](O)[C@@]1(C)[C@@H]3CC[C@H]4C(C)(C)[C@@H](OC(=O)N(C)C5CN(C)C5)CC[C@@]45C[C@@]35CC[C@]21C`, the values for the concentration at 6 h in series [1] and in series [7] were 0.274 µM and 0.011 µM, respectively. The IC50 in series [2] was 5.4 µM; in series [3] it was 0.091 µM. Further, the Kp at 6 h was 0.04 in series [4], 3.1 in [6] and 0.035 in series [8]. Also, the Stability result in [5] is “Stable”.
With `CCO[C@@H]([C@H]1C[C@@H](C)[C@H]2[C@H](O1)[C@H](O)[C@@]1(C)[C@@H]3CC[C@H]4C(C)(C)[C@@H](O[C@H]5CN(CC(F)(F)F)CCO5)CC[C@@]45C[C@@]35CC[C@]21C)C(C)(C)O`, the half-maximal inhibitory concentration (IC50) in series [3] was found to be 2.3 µM. In series [5], the Stability result is “Stable”. Also, in [9], the Activity was determined as 44%.
As to `CC(=O)O[C@@H]([C@H]1C[C@@H](C)C2=C(O1)[C@H](O)[C@@]1(C)[C@@H]3CC[C@H]4C(C)(C)[C@@H](O[C@@H]5OC[C@@H](O)[C@H](O)[C@H]5O)CC[C@@]45C[C@@]35CC[C@]21C)C(C)(C)O`, the IC50 in [10] is 0.061 µM; in series [11] it was 0.1 µM; in series [12], 2.7 µM.
